# A selection: hits, their analogues and other compounds. The true share with any hit is near 0.99%.
# GSK3A inh – blockers of GSK3A enzyme activity – biochemical, luminescence, cell-free homogeneous, HTS, primary screen | Glycogen synthase kinase-3 alpha (Homo sapiens), P49840 | GSK-3 alpha kinase, ADP-Glo luminescence, 60 min | inhibition, % at 10 µM | 320,000 compounds, 0.1% hits;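 active means more than half of replicates show inhibition above 20%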;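 further: GST-tagged GSK-3 alpha with peptide substrate and 25 µM ATP; 0% = DMSO neutral wells and 100% = GW8510 positive control wells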
# Target sequence (P49840 whole entry, looked up): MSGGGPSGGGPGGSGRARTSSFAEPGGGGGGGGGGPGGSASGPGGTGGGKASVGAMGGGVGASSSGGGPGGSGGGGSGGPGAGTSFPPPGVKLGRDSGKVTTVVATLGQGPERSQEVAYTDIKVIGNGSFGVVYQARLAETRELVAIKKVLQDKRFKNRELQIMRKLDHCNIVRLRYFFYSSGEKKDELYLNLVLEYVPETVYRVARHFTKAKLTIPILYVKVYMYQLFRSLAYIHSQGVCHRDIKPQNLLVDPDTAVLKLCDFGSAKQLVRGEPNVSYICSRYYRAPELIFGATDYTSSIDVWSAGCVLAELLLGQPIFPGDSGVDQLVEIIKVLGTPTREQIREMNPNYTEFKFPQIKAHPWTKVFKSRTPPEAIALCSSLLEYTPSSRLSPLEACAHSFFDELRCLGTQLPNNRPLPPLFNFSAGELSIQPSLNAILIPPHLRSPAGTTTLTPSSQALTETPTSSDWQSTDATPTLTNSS
# Rin1-Abl PPI inh – inhibitors of Rin1-Abl protein binding, primary screen, biochemical, TR-FRET; Tyrosine-protein kinase ABL1 (Homo sapiens) + Ras and Rab interactor 1 (Homo sapiens), …; inhibition, % at 7.35 µM; 360,000 compounds, 0.4% hits; AID 588664, 2011; in the data active means inhibition above about 5%, passing the limit was not always enough
# GSK3beta inhib – human GSK3beta kinase inhibitors, primary screen, biochemical, cell-free homogeneous, HTS | GST-GSK3beta kinase, ADP-Glo luminescence, 60 min; hits give low values | activity score (negative = inhibition), % at 10 µM | 300,000 compounds, 0.038% hits | AID 2097, 2009;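 active means more than half of replicate wells score below -50%, meaning over 50% inhibition versus plate controls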;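 further: 0% = median DMSO wells and -100% = median GW8510 positive control wells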
#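 Test system: GST-fused GSK3beta enzyme, cell-free | Quantity: 1.6 ng GST-GSK3beta enzyme per well | Reagent: 25 µM ATP with peptide substrate | Schedule: 60 min enzyme reaction, room temperature | Signal: Luminescent ADP-Glo measurement of ADP formed | Read-out basis: Score relative to plate controls | Control set: DMSO and 20 µM GW8510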
# Arr AP2 block – inhibitors of beta-arrestin/AP2 binding, primary screen, biochemical, GPCR trafficking, flow cytometry; beta-arrestin 1 C-terminal peptide binding to AP2 beta2-adaptin appendage (human); FITC-arrestin peptide / GST-AP2 beads; AP2 beta2 appendage carries R879A mutation; inhibition, % at 10 µM; 340,000 compounds, 0.31% hits; AID 504490, 2011;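 active means inhibition above a set limit, near 3 SD of compounds lacking own fluorescence, cut at about 54% in these data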;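 further: plate controls were DMSO wells for no effect and 5 µM unlabelled arrestin peptide for full effect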
#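 System: GST-AP2 R879A glutathione beads. Medium: PBS with 0.05% Tween 20 and 0.1% BSA. Also added: FITC-arrestin peptide, 50 nM. Incubation: 12 min plus 1 h, RT. Measured by: high-throughput flow cytometry of beads, ex 488, em 535 nm. Evaluation: percent drop in bead-associated FITC signal.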
# STK33 kinase inh – inhibitors of purified STK33 kinase, primary screen, biochemical, ADP-Glo luminescence, homogeneous, cell-free; Serine/threonine-protein kinase 33 (Homo sapiens), Q9BYT3; MBP phosphorylation; inhibition, % at 10 µM; 320,000 compounds, 0.073% hits; AID 2661, 2010;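 active means inhibition at or above 25%, using the most active replicate where run in duplicate; inactive means inhibition below 25%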
# DYRK1A inh – rat Dyrk1A kinase inhibitors, primary screen, biochemical, single point, plate reader | Dual specificity tyrosine-phosphorylation-regulated kinase 1A (Rattus norvegicus), Q63470 | ADP-Glo luminescence, NFATc1 peptide | inhibition, % at 12.5 µM | 310,000 compounds, 0.43% hits | AID 504441, 2011; in the data active means inhibition above about 50%;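 further: plate controls were vehicle with enzyme for no effect and no enzyme for full effect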
# Rin1 Abl conf – Rin1-Abl binding inhibitor retest, confirmation, biochemical, TR-FRET | shares compounds with Rin1-Abl PPI inh | purified proteins | inhibition, % at 7.35 µM | 1,300 compounds, 49% hits | AID 602124, 2011
# GFP quench – GFP fluorescence inhibitors and quenchers, artefact control for Rin1-Abl interaction inhibitor project, biochemical | shares compounds with Rin1-Abl PPI inh | inhibitors/quenchers counterscreen | inhibition, % at 6.75 µM | 1,300 compounds, 8.5% hits | AID 602125, 2011;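 further: ABL1-eGFP fusion protein alone without its partner RIN1-SBP; 0% = protein with vehicle and 100% = wells lacking protein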
# GFP quench DR – GFP fluorescence inhibitors and quenchers, dose response, artefact control for Rin1-Abl interaction inhibitor project, biochemical; GFP fluorescence interference/quenching counterscreen; 230 tested, under 10 active; shares compounds with Rin1-Abl PPI inh; AID 602182, 2012; IC50, µM; call rule not given here;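 further: ABL1-eGFP fusion protein alone without its RIN1 binding partner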
# * hit, by the source's call; / = no result shown. Unless noted, no stated cut-off is given here; in the data, active means inhibition above about 6.5%; inactive means the rest.
SMILES,GSK3A inh,Rin1-Abl PPI inh,GSK3beta inhib,Arr AP2 block,STK33 kinase inh,DYRK1A inh,Rin1 Abl conf,GFP quench,others
CSc1ccc(CNC(=O)C2CCC(=O)N(CCc3cccc(F)c3)C2)cc1 (configuration not stated),-4,0,-3,8,-2,-2,/,/,
COc1ccccc1N=Nc1ccc(O)c2ncccc12,-2,8.7*,2,29,-2,0,5,12*,
Cc1[nH]c2ccc(C(=O)OC(C)C(=O)N(C)c3ccccc3)cc2c1C (configuration not stated),1,-1,3,-5,-2,1,/,/,
CCCc1c(O)nc(SCCN(CC)CC)[nH]c1=O,-5,7.6*,0,3,1,1,-2,0,
Cc1cccc(CN2C(=O)N/C(=C/c3cc(C)n(-c4ccccn4)c3C)C2=O)c1,-3,2,-1,12,-1,18,/,/,
CCOC(=O)c1c(C)c(C(=O)N2CCN(C(=O)c3ccco3)CC2)c(C)n1C,-1,0,0,15,-1,4,/,/,
COc1ccc(Cc2nc3ccc(C(=O)NCC4COCCO4)cc3o2)cc1 (configuration not stated),1,7.8*,-2,-4,0,5,-1,-1,
C=CCSc1nc(N2CCOCC2)c2c(c1C#N)CC(C)(C)N(C)C2,/,-5,-9,-17,/,7,/,/,
CCC(ONc1ccccc1C(F)(F)F)(C(=O)NN(C)C)c1ccccc1 (configuration not stated),-1,3,/,27,-2,-2,/,/,
Clc1ccc(C2[C@H]3CN(Cc4cccnc4)[C@H](c4ccccc4)C34CC2(c2cccnc2)C4)cn1 (some centres not stated),-2,59*,-1,/,-1,9,72*,0,
Cc1ccc2cc(NC(=O)CC(CC(=O)O)c3ccccc3)ccc2n1 (configuration not stated),-2,8.6*,0,4,0,1,1,-1,
O=C(CSc1nccn1Cc1ccco1)Nc1ccccc1,1,-3,-3,-10,1,-3,/,/,
COc1ccc(C=O)cc1OS(=O)(=O)c1ccc(NC(C)=O)cc1,-1,8.5*,0,-2,0,3,1,0,
Nc1c(N(Cc2ccccc2)C(=O)COc2ccc(F)cc2Cl)c(=O)[nH]c(=O)n1Cc1ccccc1,1,2,/,-6,-1,/,/,/,
O=c1c2ccccc2ncn1Cc1ccc(Cl)c(Cl)c1,-4,6.3*,2,5,-1,/,1,-2,
O=C(COc1ccc(Cl)cc1Br)OCC(=O)c1ccc[nH]1,1,8.3*,/,40,-1,/,-1,3,
C#CCOCCOCCOCCNc1nc(N2CCN(C(=O)CCCCCCCCCCNC(=O)[C@H]([C@@H](C)CC)n3cc(CCCCCN)nn3)CC2)nc(N2CCN(C(=O)CCCCCCCCCCNC(=O)[C@@H]([C@H](C)O)n3cc(C)nn3)CC2)n1,7,2,/,3,11,23,/,/,
CCN1CCN(C(=O)C(N)Cc2ccccc2)CC1 (configuration not stated),2,-1,1,0,-1,-5,/,/,
CCOC(=O)C1CCN(Cc2cc(C(C)C)c(O)c(C(C)C)c2)CC1,-2,5,0,38,-1,0,/,/,
CC1(C(=O)NCc2cccc(C(F)(F)F)c2)CCN1Cc1ccc2ccccc2c1 (configuration not stated),/,2,/,/,/,/,/,/,
COc1ccc(C(C(=O)NCc2ccccc2)N(C(=O)c2snc(C(N)=O)c2N)c2ccccc2OC)cc1 (configuration not stated),-2,12*,2,-4,0,2,14*,0,
O=C(Nc1ccc(Cl)cc1)NC1CCCC1Cc1ccco1 (configuration not stated),-1,8.4*,-1,8,-1,-3,-2,3,
Oc1ccc(/C=N/Nc2ncnc3c2ncn3Cc2ccccc2)cc1O,1,12*,0,/,3,2,11*,9.1*,
CC(=O)N1c2ccc(S(=O)(=O)N3CCC(C(=O)NCCc4ccc(Cl)cc4)CC3)cc2CC1C (configuration not stated),0,9.8*,-4,-9,0,1,-1,-1,
FC(F)Oc1ccc(C2N=C(c3ccccc3)NO2)cc1 (configuration not stated),0,0,3,24,-1,3,/,/,
SMILES,GSK3A inh,Rin1-Abl PPI inh,GSK3beta inhib,Arr AP2 block,STK33 kinase inh,DYRK1A inh,Rin1 Abl conf,GFP quench,others
C[n+]1c(-c2ccccc2)cc2c(=Cc3ccccc3)c3ccccc3n21,/,13*,/,0,/,/,-6,2,
O=C1NCCc2c1[nH]c1ccccc21,5,4,-1,3,3,23,/,/,
CCn1c(CCc2ccccc2)nnc1SCC(N)=O,-3,6.9*,3,33,-1,9,-1,1,
Cc1c(CC(=O)O)c(=O)oc2cc(OCc3ccc(Br)cc3)ccc12,-2,0,0,31,0,-3,/,/,
CCC(c1nc2ccccc2c(=O)n1CCCn1ccnc1)N1C(=O)c2ccccc2C1=O (configuration not stated),-1,15*,-1,-2,-3,10,21*,1,GFP quench DR=>67
O=C(COC(=O)c1cc(S(=O)(=O)N2CCOCC2)c(Cl)cc1Cl)NCc1ccco1,0,4,/,7,-1,3,/,/,
COc1ccc(CCNC(=O)c2c(N)no[n+]2[O-])cc1OC,-6,6.6*,-4,14,1,3,1,0,
CCCOC(=O)CCCN1C(=O)/C(=C2\SC(=S)N(CCCC(=O)OCCC)C2=O)SC1=S,-1,1,1,37,-1,5,/,/,
CC(=O)c1c(C)cc(C)c(CSc2nnc(-c3ccco3)o2)c1C,1,5.4*,5,-2,0,-1,-3,-2,
COCCN1C(=O)CCC1(C)C(=O)Nc1c(C)cccc1C (configuration not stated),/,3,/,/,/,/,/,/,
